Common to all, as to format: functional
The test system of one assay is Enterococcus faecalis. The experiment in a line: Antimicrobial activity against Enterococcus faecalis ATCC 29212 by broth microdilution method. Summed up: (§1)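 Two-fold broth microdilution in Mueller-Hinton broth. Compound in DMSO added to bacterial culture at 5 × 10^5 cells/ml, starting at 64 µg/ml, then serially doubled down. Incubated at 37 °C overnight and read as OD600. MIC taken as the minimum inhibitory concentration, obtained in at least two independent experiments.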
On the technique in general: Dilution methods test growth across graded concentrations, often in twofold steps.

A further assay relates to Streptococcus. The experiment in a line: Antimicrobial activity against hemolytic Streptococcus Group B CMCC 32210 by broth microdilution method. Summed up: as §1
For the next assay, the system named is Pseudomonas aeruginosa. Put plainly: Antimicrobial activity against Pseudomonas aeruginosa ATCC 27853 by broth microdilution method. Summed up: as §1
The subject of assay [1] is Staphylococcus aureus. Put plainly: Ratio of MIC for vancomycin to compound for methicillin-resistant Staphylococcus aureus ATCC 43300 by broth microdilution method.
Assay [2] deals with Staphylococcus aureus. The experiment in a line: Antimicrobial activity against methicillin-resistant Staphylococcus aureus ATCC 43300 by broth microdilution method. Summed up: (§2)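 Two-fold serial dilution in Mueller-Hinton broth, starting at 64 µg/ml. Compound was added as a DMSO solution to bacterial culture at 5 × 10^5 cells/ml, then double-diluted. Plates were incubated overnight at 37 °C and OD600 was read. MIC was taken from at least two independent experiments.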

Another assay concerns Escherichia coli. Put plainly: Antimicrobial activity against Escherichia coli ATCC 25922 by broth microdilution method. Summed up: as §1
In the next assay the test system is Candida albicans. The experiment in a line: Antifungal activity against Candida albicans ATCC 10231 by broth microdilution method.
For assay [3], the system named is Staphylococcus epidermidis. The experiment in a line: Antimicrobial activity against Staphylococcus epidermidis ATCC 12228 by broth microdilution method. Summed up:
as §1

The test system of assay [4] is Staphylococcus aureus. The experiment in a line: Antimicrobial activity against Staphylococcus aureus ATCC 25923 by broth microdilution method. Summed up: as §1
Assay [5] relates to Salmonella enterica subsp. enterica serovar Paratyphi B. Put plainly: Antimicrobial activity against Salmonella paratyphi B CMCC 50094 by broth microdilution method. Summed up: as §2

Structures are written as SMILES. Values after ≈ are worked out from the molar mass of the structure shown.

On to `COC(=O)c1c2c(n3cc(Br)ccc13)C(=O)c1ncccc1C2=O`, for which the MIC against Enterococcus faecalis was 0.031 µg/mL (≈ 0.0805 µM); with Streptococcus, 0.031 µg/mL (≈ 0.0805 µM); against Pseudomonas aeruginosa, above 64 µg/mL; with Staphylococcus aureus [2] it was 0.063 µg/mL (≈ 0.164 µM); against Escherichia coli, 64 µg/mL (≈ 166 µM); against Candida albicans, above 64 µg/mL. Moreover, the results for the MIC (in assay [3]; with Staphylococcus aureus [4]; in assay [5]) were 0.016 µg/mL (≈ 0.0415 µM), 0.031 µg/mL (≈ 0.0805 µM) and above 64 µg/mL, respectively. The Ratio in the assay on Staphylococcus aureus [1] came out at 16.
With `CCN(CC)CCCNC(=O)c1c2c(n3cc(Br)ccc13)C(=O)c1ncccc1C2=O`, the MIC against Enterococcus faecalis is 4 µg/mL (≈ 8.28 µM); in the assay on Streptococcus it was 1 µg/mL (≈ 2.07 µM); in the assay on Pseudomonas aeruginosa it was above 64 µg/mL; with Staphylococcus aureus [2] it was 8 µg/mL (≈ 16.6 µM); in the assay on Escherichia coli, above 64 µg/mL; in the assay with Candida albicans, above 64 µg/mL. In addition, the MIC in assay [3] is 4 µg/mL (≈ 8.28 µM); with Staphylococcus aureus [4], 8 µg/mL (≈ 16.6 µM); in assay [5], above 64 µg/mL.
Regarding `CN(C)CCOC(=O)c1c2c(n3cc(Br)ccc13)C(=O)c1ncccc1C2=O`, the MIC against Enterococcus faecalis is 0.13 µg/mL (≈ 0.294 µM); in the assay on Streptococcus, 0.031 µg/mL (≈ 0.0701 µM); with Pseudomonas aeruginosa, above 64 µg/mL; against Staphylococcus aureus [2] it was 0.13 µg/mL (≈ 0.294 µM); in the assay with Escherichia coli, 2 µg/mL (≈ 4.52 µM); with Candida albicans it was above 64 µg/mL. The MIC in assay [3] amounted to 0.13 µg/mL (≈ 0.294 µM); in the assay on Staphylococcus aureus [4] it was 0.13 µg/mL (≈ 0.294 µM); in assay [5], 1 µg/mL (≈ 2.26 µM).
With `O=C1c2cccnc2C(=O)c2c1c(C(=O)NCCN1CCOCC1)c1ccc(Br)cn21`, the MIC against Enterococcus faecalis is 4 µg/mL (≈ 8.28 µM); with Streptococcus, 0.5 µg/mL (≈ 1.03 µM); against Pseudomonas aeruginosa it was 64 µg/mL (≈ 132 µM); against Staphylococcus aureus [2] it was 8 µg/mL (≈ 16.6 µM); in the assay on Escherichia coli, 64 µg/mL (≈ 132 µM); against Candida albicans it was above 64 µg/mL. The MIC in [3] is 4 µg/mL (≈ 8.28 µM); in the assay with Staphylococcus aureus [4], 1 µg/mL (≈ 2.07 µM); in [5], above 64 µg/mL.

For orientation: MIC means the least concentration at which growth counts as inhibited. A higher MIC goes with weaker potency.

The record behind these values is ChEMBL document CHEMBL1828603, “Synthesis, antimicrobial activity and possible mechanism of action of 9-bromo-substituted indolizinoquinoline-5,12-dione derivatives” (2011).
